Screening results from PubChem.
Most compounds without a hit are left out; they make up all but 1.7% or so of the library.
Scp-1 inhibitor: Scp-1 phosphatase inhibitors, primary screen, biochemical, colorimetric, uHTS. Carboxy-terminal domain RNA polymerase II polypeptide A small phosphatase 1 (Homo …. Recombinant Scp1, phosphopeptide, malachite green phosphate absorbance. inhibition, % at 20 µM. 340,000 compounds, 0.88% hits;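 active = inhibition above about 50% at 20 µM, limit read from the data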;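 also: plate controls were DMSO wells with enzyme for no effect and wells lacking enzyme for full effect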
Target sequence (Q9GZU7 76-261 limits assumed): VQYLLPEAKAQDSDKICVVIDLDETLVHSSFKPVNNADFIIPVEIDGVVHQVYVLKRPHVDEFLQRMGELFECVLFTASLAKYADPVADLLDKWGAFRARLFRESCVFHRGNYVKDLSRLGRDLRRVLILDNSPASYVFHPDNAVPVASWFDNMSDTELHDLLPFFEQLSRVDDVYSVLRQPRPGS
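Material: truncated SCP-1 phosphatase (76-261aa) / Buffer or medium: 50 mM Tris acetate pH 5.5, 0.005% Tween-20, 10 mM MgCl2 / Compound dosing: one concentration, 20 µM, with 1.0% DMSO / Incubation: 45 min room-temperature reaction, 5 min colour, 30 min stabiliser / Detection: colorimetric free-phosphate detection, absorbance 630 nm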
DSG3 Ab inh: inhibitors of pemphigus antibody binding to DSG3, primary screen, biochemical, bead-based, flow cytometry, scFv-GFP. Desmoglein-3 (Homo sapiens), P32926. DSG3-coupled beads, scFv-anti-DSG3-GFP binding; hits give low values. binding (percent of control), % at 10 µM. 310,000 compounds, 0.48% hits;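 active = binding more than 3 SD below its plate's average and above zero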;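 also: hits lower antibody fragment binding to DSG3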
LMPTP block: LMPTP phosphatase inhibitors, primary screen, biochemical, fluorescence intensity, uHTS | recombinant LMPTP-A, OMFP fluorogenic substrate | Low molecular weight phosphotyrosine protein phosphatase (Homo sapiens), P24666 | inhibition, % at 20 µM | AID 651560, 2012 | 360,000 compounds, 0.22% hits;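 active = compounds that cut the enzyme signal by at least half of the control window in the single-dose screen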;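 also: plate controls were DMSO wells with enzyme plus substrate for no effect and substrate without enzyme for full effect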
Target sequence (P24666 whole entry, looked up): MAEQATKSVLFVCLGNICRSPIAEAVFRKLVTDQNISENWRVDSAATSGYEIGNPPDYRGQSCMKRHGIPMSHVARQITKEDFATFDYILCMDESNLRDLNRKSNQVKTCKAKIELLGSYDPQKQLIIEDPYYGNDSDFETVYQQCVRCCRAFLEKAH
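material = LMPTP-A | quantity = 0.625 nM enzyme | reagent = OMFP substrate, 400 µM final | buffer or medium = Bis-Tris pH 6.0, DTT, detergent | detection = endpoint fluorescence intensity from OMFP dephosphorylation | dosing = single 20 µM dose | read-out basis = % inhibition relative to no-enzyme and uninhibited control wells | control set = no-enzyme and uninhibited controls | timing = 50 min at room temperature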
STEP block: STEP phosphatase inhibitors, primary screen, biochemical, fluorescence intensity, uHTS. inhibition, % at 20 µM. Tyrosine-protein phosphatase non-receptor type 5 (Homo sapiens), P54829. 360,000 compounds, 0.25% hits. recombinant STEP, OMFP fluorogenic substrate;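 active = inhibition at 20 µM, scaled per plate between control wells, above about 37%, limit read from the data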;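 also: 0% = DMSO with enzyme and substrate and 100% = substrate only without enzyme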
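System: STEP phosphatase, cell-free reaction; Buffer or medium: Bis-Tris pH 6.0 buffer with DTT, detergent; Incubation: 20 min at room temperature, dark; Measured by: fluorescence, 480/540 nm.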
SUMO1-SIM PPI: modulators of SUMO1 protein-protein interactions, primary screen, biochemical, uHTS; SUMO1 binding to a labelled peptide, TR-FRET, 1 h; inhibition, % at 20 µM; Small ubiquitin-related modifier 1 (Homo sapiens), P63165; 360,000 compounds, 0.33% hits; in the data active = inhibition above about 37%
Target sequence (P63165 whole entry, looked up): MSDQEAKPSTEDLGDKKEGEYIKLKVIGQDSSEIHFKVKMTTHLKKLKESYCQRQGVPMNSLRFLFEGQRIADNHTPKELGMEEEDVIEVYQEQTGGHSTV
Scp1 confirm: Scp-1 phosphatase inhibitors, retest, confirmation, biochemical, colorimetric, single concentration; inhibition, % at 20 µM; recombinant SCP-1 catalytic domain, phosphate release, malachite green absorbance; shares compounds with Scp-1 inhibitor; 2,500 compounds, 61% hits;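 also: plate controls were DMSO with enzyme for no effect and buffer wells lacking enzyme for full effect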
MG interference: colorimetric readout interference by compounds, confirmation, artefact control for Scp-1 inhibitor project, biochemical, single concentration; shares compounds with Scp-1 inhibitor; Colorimetric interference counterscreen, malachite green absorbance 630 nm; 2,500 tested, under 10 active; apparent inhibition (interference), % at 20 µM;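 also: compounds added after enzyme reaction finished so only phosphate colour detection is probed; plate controls were DMSO wells with completed Scp-1 reaction for no effect and substrate wells lacking enzyme for full effect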
Scp-1 Tm shift: Scp-1 binding by thermal shift, confirmation, orthogonal assay for Scp-1 inhibitor project, biophysical, differential scanning fluorimetry; shares compounds with Scp-1 inhibitor; Recombinant SCP1, Sypro Orange thermal shift Tm; thermal shift relative to vanadate control, % at 40 µM; 1,500 compounds, 25% hits;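 active = substances whose mean melting-temperature shift, as a percentage of the reference inhibitor's shift, reaches about 5.3%, limit read from the data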;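 also: 0% = Tm of DMSO wells and 100% = Tm with sodium orthovanadate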
Numbers without * were called inactive; · = no result shown.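 The calls were made as follows, unless noted: active = inhibition of at least 30% at 20 µM; inactive = the rest.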

SMILES | Scp-1 inhibitor | DSG3 Ab inh | LMPTP block | STEP block | SUMO1-SIM PPI | Scp1 confirm | MG interference | Scp-1 Tm shift
O=C(Nc1ccc(NC(=O)C2CCCCC2)nc1)c1cccc(F)c1 | -1 | 111 | -2 | 0 | -1 | · | · | ·
Cc1nnc(NC(=O)CCSCCC(=O)Nc2nnc(C)s2)s1 | 82* | 84 | 1 | 0 | 28 | 74* | -8 | 2
Cc1ccc(N=C2NC(=O)/C(=C/C=C/c3ccco3)S2)cc1 | 34 | 119 | 6 | 6 | 11 | · | · | ·
Cn1nc(C(C)(C)C)cc1C(=O)NCc1ccc2c(c1)OCO2 | 4 | 104 | 1 | 0 | -1 | · | · | ·
O=C(O)Cc1ccc(N=Nc2c(O)c(C(=O)O)cc3ccccc23)cc1 | 50* | 87 | 45 | 10 | 23 | 73* | -5 | 28*
C[C@H](CO)N1C[C@H](C)[C@@H](CN(C)S(=O)(=O)c2ccc(F)cc2)Oc2ccc(NC(=O)Nc3ccc4c(c3)OCO4)cc2C1=O | 53* | 100 | 0 | 1 | 11 | 7 | -11 | ·
Cc1ccc(C(=O)Oc2cccc(NC(=O)c3ccco3)c2)cc1S(=O)(=O)N1CCC(C)CC1 | 54* | 105 | 3 | 0 | 0 | -10 | -14 | ·
CC(=O)Nc1cccc(-c2cc(C)c3cc4c(cc3n2)OCO4)c1 | 1 | 128 | 1 | -3 | -7 | · | · | ·
COc1ccccc1NC(=O)c1nn(-c2ccccc2)ccc1=O | 2 | 97 | 2 | 0 | -9 | · | · | ·
COc1cc(C(=O)NCc2nnc(SCC(=O)Nc3nc4ccccc4s3)o2)cc(OC)c1OC | -3 | 106 | -1 | 3 | 7 | · | · | ·
COCCN(Cc1ccccc1)C(=O)C1CCN(C(=O)Nc2ccccc2)CC1 | -2 | 98 | -1 | 1 | 1 | · | · | ·
COc1ccc(C(=O)Nc2ccc3[nH]ccc3c2)cc1 | -7 | 107 | -2 | 2 | 2 | · | · | ·
COc1ccc2c(=O)c3c(=O)n(Cc4ccco4)c(-c4ccco4)nc3oc2c1 | 92* | 93 | 47 | 20 | 13 | 74* | -2 | 4
O=C(c1ccc(Cl)cc1Cl)N1CCC(c2nc3c(nnn3Cc3ccco3)c(=O)[nH]2)CC1 | 3 | 105 | 2 | 2 | 4 | · | · | ·
Cc1ccc(C)c(NC(=S)c2ccc3ccccc3n2)c1 | -10 | 98 | 3 | 1 | -3 | · | · | ·
COc1ccc(CCNC(=O)CSc2nnc3ccc(-c4cccnc4)nn23)cc1OC | 1 | 95 | -2 | -1 | -26 | · | · | ·
COc1cc2sc3ccc(C#Cc4ccccn4)cc3c(=O)c2cc1OC | 50* | 78 | 42 | 10 | 32 | 5 | -15 | ·
O=C(C1COc2ccccc2O1)N1CCN(c2ccc(C(F)(F)F)cn2)CC1 (stereo not given) | 87* | 79 | 1 | -2 | -1 | -12 | -19 | ·
Cc1ccnc(NS(=O)(=O)c2ccc(N3C(=O)c4c(Cl)c(Cl)c(Cl)c(Cl)c4C3=O)cc2)n1 | 67* | 101 | 0 | 17 | 29 | 27 | -14 | ·
Cc1cccc(N2CCN(S(=O)(=O)c3cc(-c4cc(C)no4)ccc3C)CC2C)c1 (stereo not given) | -2 | 104 | 3 | 2 | 4 | · | · | ·
Cc1ccc(SCC(=O)OCC(=O)NCCc2ccccc2)cc1C | -4 | · | 2 | 2 | 1 | · | · | ·
CN1C(=O)/C(=N\OC(=O)c2cccc3ccccc23)c2ccccc21 | -14 | 104 | 2 | 4 | -13 | · | · | ·
COc1ccc(S(=O)(=O)NCCN2CCNC2=O)cc1OC | -7 | 100 | 1 | -2 | -5 | 1 | -3 | ·
COc1cccc(NC(=O)C2CCCCC2)c1 | 70* | 99 | 0 | 1 | -1 | 0 | -10 | ·
COc1ccc(OC)c(NC(=O)CN(C)CC(=O)Nc2ccccc2Cl)c1 | 58* | 109 | 0 | -2 | 2 | 7 | -4 | ·
SMILES | Scp-1 inhibitor | DSG3 Ab inh | LMPTP block | STEP block | SUMO1-SIM PPI | Scp1 confirm | MG interference | Scp-1 Tm shift
C=CCN1C(=O)C(=O)N(CC(=O)NCC(=O)Nc2ccc(F)c(F)c2F)C1=O | -2 | 109 | -1 | -2 | 4 | -9 | -3 | ·
CC(C)CC(=O)NC(=S)Nc1ccc(NC(=O)c2ccco2)cc1 | -4 | 94 | 0 | 0 | 3 | · | · | ·
O=C(O)c1ccc(-n2ncc3c2/C(=C\c2cccc([N+](=O)[O-])c2)CC3)cc1 | 64* | 34* | 19 | 5 | 9 | 64* | -14 | 3
CC/C(=C\C(=O)c1cccnc1)Nc1ccc(C)c(C)c1 | 53* | 112 | -2 | 0 | -3 | -18 | -15 | ·
O=c1[nH]c2cc3c(cc2cc1CN(Cc1cccnc1)Cc1nnnn1Cc1ccco1)OCCO3 | 84* | 109 | 47 | 3 | 16 | 12 | -13 | ·
C[C@H](CO)N1C[C@H](C)[C@@H](CN(C)S(=O)(=O)c2ccccc2)Oc2ccc(NC(=O)Nc3ccccc3)cc2C1=O | 59* | 102 | 0 | -2 | 3 | 5 | -5 | ·
CCC(=O)c1ccc(OCc2cn(CC(=O)c3ccc(O)cc3)nn2)cc1 | -8 | 94 | 1 | 2 | 2 | · | · | ·
N#Cc1c(SCC(=O)Nc2cccc(C(F)(F)F)c2)sc2c(O)cc(=O)[nH]c12 | 54* | 103 | 13 | 5 | 13 | 34* | -13 | 8.1*
COc1cccc(OC)c1NC(=O)CN1CCC(NC(=O)c2cccc(F)c2)CC1 | -8 | 102 | -1 | 0 | 2 | · | · | ·
Cc1cc(NC(=O)CSc2nnc(CNC(=O)c3ccc(C(C)(C)C)cc3)o2)no1 | -7 | · | 0 | 0 | 3 | · | · | ·
